Values after ≈ are worked out from the molar mass of the structure shown.
Experiments:
[1] = tested on: Mycolicibacterium smegmatis; test: Antimycobacterial activity against Mycobacterium smegmatis ATCC 14468 after 3 days by MTT assay; assay type: functional; details: ATCC 14468, 72 h
[2] = Cytotoxicity against human MRC5 cells assessed as cell viability at 100 uM after 72 hrs by XTT assay; assay type: cell-based; details: read-out: Activity
Method in brief: (§1)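 MRC-5 cells seeded at 5 × 10^4 cells/well and grown 24 h in MEM. Compounds came from fresh ethanol stocks; solvent control was 0.1% ethanol. 72 h exposure at 37 °C, 5% CO2. XTT plus electron-coupling reagent (50:1) added for 4 h. Viability expressed as % of solvent control, triplicate on at least two plates (n = 6), mean ± SEM.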

[3] = Cytotoxicity against human MRC5 cells assessed as cell viability at 30 uM after 72 hrs by XTT assay; assay type: cell-based; details: read-out: Activity; method in brief: as §1
[4] = tested on: Mycolicibacterium smegmatis; test: Antimycobacterial activity against Mycobacterium smegmatis mc2155 after 3 days by MTT assay; assay type: functional; details: mc2155, 72 h
Method in brief: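 Broth microdilution MIC. Inoculum grown on Columbia blood agar with 7% defibrinated horse blood, suspended in 0.9% NaCl to 5 × 10^5 cells/mL. Sterile, growth and isoniazid controls were included. Incubated 3 days at 37 °C; methanolic MTT added, dark violet indicating growth. Tests repeated three times.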

[5] = tested on: Mycolicibacterium fortuitum; test: Antimycobacterial activity against Mycobacterium fortuitum ATCC 6841 after 3 days by MTT assay; assay type: functional; details: ATCC 6841, 72 h
Mycolicibacterium phlei = test: Antimycobacterial activity against Mycobacterium phlei ATCC 11758 after 3 days by MTT assay; assay type: functional; details: ATCC 11758, 72 h
[6] = Cytotoxicity against human MRC5 cells assessed as cell viability at 0.12 uM after 72 hrs by XTT proliferation assay; assay type: cell-based; details: read-out: Activity

Compound	MIC [1] [µg/mL]	viability at 72 h, 100 µM [2] [%]	viability at 72 h, 30 µM [3] [%]	MIC [4] [µg/mL]	MIC [5] [µg/mL]	MIC (Mycolicibacterium phlei) [µg/mL]	viability at 72 h, 0.12 µM [6] [%]
CCCCCCCCCC/C=C/c1cc(=O)c2ccccc2n1CCCCC	8 (≈ 21 µM)	0.25	31.6	–	–	–	–
CCCCCCC/C=C/c1cc(=O)c2ccccc2n1CC	8 (≈ 26.9 µM)	52.6	96.6	–	–	–	–
CCCCCCC/C=C/c1cc(=O)c2ccccc2n1CCC	4 (≈ 12.8 µM)	7.4	32.9	–	–	–	–
C=CCn1c(/C=C/CCCCCCC)cc(=O)c2ccccc21	8 (≈ 25.9 µM)	0.53	10.1	–	–	–	–
C#CCn1c(/C=C/CCCCCCC)cc(=O)c2ccccc21	2 (≈ 6.51 µM)	63.9	71.1	2 (≈ 6.51 µM)	32 (≈ 104 µM)	4 (≈ 13 µM)	–
CCCCCCCC/C=C/c1cc(=O)c2ccccc2n1CC	4 (≈ 12.8 µM)	0.53	39.2	–	–	–	–
CCCCCCCC/C=C/c1cc(=O)c2ccccc2n1CCC	2 (≈ 6.14 µM)	0.5	56.1	2 (≈ 6.14 µM)	2 (≈ 6.14 µM)	2 (≈ 6.14 µM)	–
C=CCn1c(/C=C/CCCCCCCC)cc(=O)c2ccccc21	2 (≈ 6.18 µM)	0.63	33	1 (≈ 3.09 µM)	4 (≈ 12.4 µM)	2 (≈ 6.18 µM)	–
C#CCn1c(/C=C/CCCCCCCC)cc(=O)c2ccccc21	16 (≈ 49.8 µM)	0.4	43.6	–	–	–	–
CCCCCCCC/C=C/c1cc(=O)c2ccccc2n1CCCCC	2 (≈ 5.66 µM)	0.46	61.7	1 (≈ 2.83 µM)	4 (≈ 11.3 µM)	4 (≈ 11.3 µM)	–
C#CCn1c(/C=C/CCCCCCCCC)cc(=O)c2ccccc21	4 (≈ 11.9 µM)	26.3	92.3	–	–	–	–
CCCCCCCCC/C=C/c1cc(=O)c2ccccc2n1CCCCC	4 (≈ 10.9 µM)	0.38	41.6	–	–	–	–
C#CCn1c(/C=C/CCCCCCCCCC)cc(=O)c2ccccc21	64 (≈ 183 µM)	0.64	40.7	–	–	–	–
CCCCCCCCCC/C=C/c1cc(=O)c2ccccc2n1CCCC	4 (≈ 10.9 µM)	0.45	42.4	–	–	–	–
C=CCn1c(/C=C/CCCCCCCCCCC)cc(=O)c2ccccc21	4 (≈ 10.9 µM)	1.06	17.9	–	–	–	–
CCCCCCCCCCC/C=C/c1cc(=O)c2ccccc2n1CCCCC	128 (≈ 324 µM)	0.25	11.7	–	–	–	–
CCCCCCCCCCCC/C=C/c1cc(=O)c2ccccc2n1CCC	16 (≈ 41.9 µM)	0.72	42.6	–	–	–	–
C=CCn1c(/C=C/CCCCCCCCCCCC)cc(=O)c2ccccc21	16 (≈ 42.2 µM)	0.7	98.2	–	–	–	–
C#CCn1c(/C=C/CCCCCCCCCCCC)cc(=O)c2ccccc21	128 (≈ 339 µM)	10	100	–	–	–	–
CCCCCCCCCCCC/C=C/c1cc(=O)c2ccccc2n1CCCC	128 (≈ 324 µM)	0.51	10.9	–	–	–	–
O=C(O)c1cn(C2CC2)c2cc(N3CCNCC3)c(F)cc2c1=O [CIPROFLOXACIN]	0.125 (≈ 0.377 µM)	–	–	–	–	–	–
CC[C@@H](CO)NCCN[C@@H](CC)CO [ETHAMBUTOL]	2 (≈ 9.79 µM)	–	–	4 (≈ 19.6 µM)	16 (≈ 78.3 µM)	4 (≈ 19.6 µM)	–
NNC(=O)c1ccncc1 [ISONIAZID]	4 (≈ 29.2 µM)	–	–	4 (≈ 29.2 µM)	1 (≈ 7.29 µM)	16 (≈ 117 µM)	–
CC[C@]1(O)C[C@@H]2CN(CCc3c([nH]c4ccccc34)[C@@](C(=O)OC)(c3cc4c(cc3OC)N(C)[C@H]3[C@@](O)(C(=O)OC)[C@H](OC(C)=O)[C@]5(CC)C=CCN6CC[C@]43[C@@H]65)C2)C1 [VINBLASTINE]	–	–	–	–	–	–	60.1

From ChEMBL document CHEMBL1781899, “Synthesis of N-substituted 2-[(1E)-alkenyl]-4-(1H)-quinolone derivatives as antimycobacterial agents against non-tubercular mycobacteria” (Eur J Med Chem, 2011)
